Laboratory results taken from ChEMBL document CHEMBL4130487, “A pentanoic acid derivative targeting matrix metalloproteinase-2 (MMP-2) induces apoptosis in a chronic myeloid leukemia cell line” (Eur J Med Chem, 2017).
The source made the active and inactive calls. The rule behind the calls is not given here.

Legend:
[1] = system: K562; assay: Induction of apoptosis in human K562 cells assessed as early apoptotic cells at 2.5 uM after 48 hrs by Annexin V-FITC/propidium iodide staining based flow cytometry (reference value: 9.6%); type: functional
[2] = system: K562; assay: Cell cycle arrest in human K562 cells assessed as accumulation at G1-phase at 10 uM after 48 hrs by propidium iodide staining based flow cytometry (reference value: 27.5%); type: functional
[3] = system: K562; assay: Induction of apoptosis in human K562 cells assessed as necrotic cells at 5 uM after 48 hrs by Annexin V-FITC/propidium iodide staining based flow cytometry (reference value: 0%); type: functional
[4] = system: K562; assay: Downregulation of MMP2 protein expression in human K562 cells assessed as MMP2 negative population at 5 uM after 48 hrs by FITC staining based flow cytometry (reference value: 1.6%)
[5] = system: K562; assay: Induction of apoptosis in human K562 cells assessed as early apoptotic cells at 5 uM after 48 hrs by Annexin V-FITC/propidium iodide staining based flow cytometry (reference value: 9.6%); type: functional
[6] = system: K562; assay: Cell cycle arrest in human K562 cells assessed as accumulation at G1-phase at 5 uM after 48 hrs by propidium iodide staining based flow cytometry (reference value: 27.5%); type: functional
[7] = system: A549; assay: Cytotoxicity against human A549 cells assessed as reduction in cell viability after 48 hrs by MTT assay; type: functional, cell-based; conditions: A549, 48 h
In short: (§1)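 A549, MDA-MB-231, K562, U937 and PBMC (PBMC from healthy donors) seeded at 1×10^3 cells/well and left 24 h, then exposed to compounds for 48 h at 37 °C, 5% CO2. Adherent lines were grown in DMEM, the others in RPMI-1640 with 10% heat-inactivated FBS. MTT read-out; viability expressed as % of untreated control. IC50 taken as the concentration giving 50% viability loss.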

[8] = system: K562; assay: Anti-invasive activity against human K562 cells after 24 hrs by CyQuantGR dye based fluorimetric QCM EC matrix assay; type: functional, cell-based
In short: (§2)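 K562 cells (1X10^6 cells/ml) starved overnight in FBS-free medium, then placed in inserts in FBS-free medium with 5% BSA, with 5% FBS medium below as chemoattractant. Treated at 2.5, 5 and 10 μM in triplicate for 24 h alongside an untreated control. Invaded cells were detached, stained with CyQuantGR and read by fluorescence (ex 480/em 520 nm). Results given as % of control, mean ± SD.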

[9] = system: K562; assay: Induction of apoptosis in human K562 cells assessed as increase in early apoptotic cells at 2.5 to 10 uM after 48 hrs by Annexin V-FITC/propidium iodide staining based flow cytometry relative to control; type: functional
[10] = target: 72 kDa type IV collagenase (Homo sapiens, UniProt P08253); assay: Inhibition of recombinant human MMP2 (Tyr110 to Asp452 residues) using Ac-Pro-Leu-Gly-S-Leu-Leu-Gly-OEt as substrate after 1 hr measured at 1 min time interval for 30 mins by microplate photometric method
In short: (§3)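 Commercial MMP kits; compound preincubated with enzyme before chromogenic substrate was added. Reactions at 37 °C for 1 h, with at least six inhibitor concentrations in triplicate. Absorbance at 410 nm read every 1 min for 30 min. NNGH used as reference inhibitor. IC50 taken from semi-logarithmic dose-response plots.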

[11] = system: K562; assay: Induction of apoptosis in human K562 cells assessed as late apoptotic cells at 5 uM after 48 hrs by Annexin V-FITC/propidium iodide staining based flow cytometry (reference value: 0.3%); type: functional
[12] = target: T1, Interstitial collagenase (Homo sapiens, UniProt P03956); assay: Inhibition of recombinant human MMP1 (Phe100 to Gln268 residues) using Ac-Pro-Leu-Gly-S-Leu-Leu-Gly-OEt as substrate after 1 hr measured at 1 min time interval for 30 mins by microplate photometric method; in short: as §3
T1 sequence (P03956 whole entry): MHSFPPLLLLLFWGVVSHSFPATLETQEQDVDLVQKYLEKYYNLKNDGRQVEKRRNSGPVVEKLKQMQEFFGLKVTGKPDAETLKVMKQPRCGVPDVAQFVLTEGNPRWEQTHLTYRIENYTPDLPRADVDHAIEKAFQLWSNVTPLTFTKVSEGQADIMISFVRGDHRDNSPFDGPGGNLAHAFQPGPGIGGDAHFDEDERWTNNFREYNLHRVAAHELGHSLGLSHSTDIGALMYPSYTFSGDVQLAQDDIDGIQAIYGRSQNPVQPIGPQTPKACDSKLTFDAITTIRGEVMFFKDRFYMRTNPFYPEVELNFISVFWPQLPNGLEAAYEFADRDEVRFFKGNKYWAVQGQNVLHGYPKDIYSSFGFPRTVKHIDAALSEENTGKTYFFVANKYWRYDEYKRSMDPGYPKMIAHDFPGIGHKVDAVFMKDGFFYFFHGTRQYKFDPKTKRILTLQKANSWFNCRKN

[13] = system: K562; assay: Induction of apoptosis in human K562 cells assessed as live cells at 2.5 uM after 48 hrs by Annexin V-FITC/propidium iodide staining based flow cytometry (reference value: 90.1%); type: functional
[14] = system: K562; assay: Downregulation of MMP2 protein expression in human K562 cells up to 10 uM after 48 hrs by Western blot method; type: functional, cell-based
In short: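 K562 cells (~2×10^6) grown 48 h, then treated. Lysed on ice in Tris-HCl pH 7.5 buffer with CHAPS and glycerol. 50 µg protein run on 12% SDS-PAGE (15% for β-tubulin) and blotted to PVDF. Probed with anti-MMP-2 and anti-β-tubulin (1:1000) overnight at 4 °C, then ALKP secondary antibody and DAB development. Band intensity normalised to β-tubulin; mean ± SD.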

[15] = system: PBMC; assay: Cytotoxicity against human PBMC assessed as reduction in cell viability after 48 hrs by MTT assay; type: cell-based; in short: as §1
[16] = system: K562; assay: Induction of apoptosis in human K562 cells assessed as live cells at 10 uM after 48 hrs by Annexin V-FITC/propidium iodide staining based flow cytometry (reference value: 90.1%); type: functional
[17] = system: K562; assay: Anti-invasive activity against human K562 cells at 10 uM after 24 hrs by CyQuantGR dye based fluorimetric QCM EC matrix assay relative to control; type: functional; conditions: K562, 24 h; in short: as §2
[18] = target: Matrix metalloproteinase-14 (Homo sapiens, UniProt P50281); assay: Inhibition of recombinant human MMP14 (Tyr112 to Arg298 residues) expressed in Escherichia coli using Ac-Pro-Leu-Gly-S-Leu-Leu-Gly-OEt as substrate after 1 hr measured at 1 min time interval for 30 mins by microplate photometric method; in short: as §3
[19] = system: K562; assay: Induction of apoptosis in human K562 cells assessed as necrotic cells at 2.5 uM after 48 hrs by Annexin V-FITC/propidium iodide staining based flow cytometry (reference value: 0%); type: functional
[20] = system: U-937; assay: Cytotoxicity against human U937 cells assessed as reduction in cell viability after 48 hrs by MTT assay; type: functional, cell-based; conditions: U-937, 48 h; in short: as §1
[21] = system: K562; assay: Induction of apoptosis in human K562 cells assessed as DNA nick generation after 48 hrs by DAPI staining based fluorescence microscopic method
[22] = system: K562; assay: Induction of apoptosis in human K562 cells assessed as necrotic cells at 10 uM after 48 hrs by Annexin V-FITC/propidium iodide staining based flow cytometry (reference value: 0%); type: functional

72 kDa type IV collagenase, sequence (P08253 whole entry): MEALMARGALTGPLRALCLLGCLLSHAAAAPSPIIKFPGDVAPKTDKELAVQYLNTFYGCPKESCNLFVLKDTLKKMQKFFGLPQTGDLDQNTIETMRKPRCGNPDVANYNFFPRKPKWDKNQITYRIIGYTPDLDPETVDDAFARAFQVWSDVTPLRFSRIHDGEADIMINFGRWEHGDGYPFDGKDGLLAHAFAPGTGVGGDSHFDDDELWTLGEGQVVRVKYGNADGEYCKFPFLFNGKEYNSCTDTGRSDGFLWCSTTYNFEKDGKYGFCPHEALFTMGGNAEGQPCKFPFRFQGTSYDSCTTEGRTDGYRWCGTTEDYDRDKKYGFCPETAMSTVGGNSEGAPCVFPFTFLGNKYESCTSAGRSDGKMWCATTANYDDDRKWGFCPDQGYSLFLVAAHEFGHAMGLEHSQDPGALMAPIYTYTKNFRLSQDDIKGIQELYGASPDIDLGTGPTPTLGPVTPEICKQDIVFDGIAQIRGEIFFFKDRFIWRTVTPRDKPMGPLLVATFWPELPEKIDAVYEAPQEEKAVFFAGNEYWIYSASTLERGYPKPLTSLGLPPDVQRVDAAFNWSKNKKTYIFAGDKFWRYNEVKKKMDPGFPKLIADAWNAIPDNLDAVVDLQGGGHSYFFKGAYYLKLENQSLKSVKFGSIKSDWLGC

## CCCCCNC(=O)CC[C@H](NS(=O)(=O)c1ccc([N+](=O)[O-])cc1)C(=O)O
[1]
  Activity: 14.3%
[2]
  Activity: 39.8%
[3]
  Activity: 0.1%
[4]
  Activity: 81.1%
[5]
  Activity: 15.4%
[6]
  Activity: 33.4%
[7]
  IC50: 206 µM
[8]
  Activity: Dose-dependent effect
[9]
  fold change (FC): <=300
[10]
  IC50: 4.8 µM
[11]
  Activity: 8.5%
[12]
  IC50: > 500 µM
[13]
  Activity: 73.5%
[14]
  Activity: Active
[15]
  IC50: > 1000 µM
[16]
  Activity: 74%
[17]
  inhibition at 10 µM: 24.1%
[18]
  IC50: 436 µM
[19]
  Activity: 0.5%
[20]
  IC50: 32.1 µM
[21]
  Activity: Active
[22]
  Activity: 0.4%
